Compound activity from PubChem BioAssay.
hERG rescue: hERG (human) protection from proarrhythmic block; Q12809; CHO-hERG, FluxOR thallium flux, dofetilide IC70 present; activation (rescue from dofetilide block), less the hit threshold, % at 10 µM; 310,000 tested, 0.51% active;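 active = activation above the mean of controls blocked by dofetilide plus 5 SD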;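 note: thallium influx through hERG after potassium depolarization seen as dye fluorescence rise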
KCNK9 block: blocks the human KCNK9 two-pore domain potassium channel | AID 488922 | 310,000 tested, 1.2% active | HEK293 KCNK9, FluxOR thallium flux fluorescence; hits give low values | B-score at 10 µM | Q9NPC2;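 active = ratio B-score over 3 SD below the library mean, with starting fluorescence within 5 SD of its mean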;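 note: negative B-score means less thallium flux so channel inhibition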
KCNQ1 inh: human KCNQ1 channel inhibition. P51787. CHO-K1 KCNQ1, FluxOR thallium flux fluorescence; hits give high values. B-score at 10 µM. 310,000 tested, 1.3% active. AID 2642;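 active = compounds whose thallium flux B-score, printed positive for inhibition, exceeds three library SD while starting fluorescence stays within three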;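 note: channel opened by potassium depolarization with thallium stimulus after 20 min compound exposure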
Kir21 inh: inhibitors of mouse Kir2.1 inward-rectifier potassium channel. P35561. HEK293-Kir2.1, FluxOR thallium flux fluorescence; hits give low values. B-score at 10 µM. 310,000 tested, 0.85% active. AID 1672;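 active = fluorescence ratio B-score at or below minus 3 SD of library scores, with starting-brightness B-score within 2 SD, cut at about -4.2 in these data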;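 note: channel flux triggered by added potassium and thallium sulfate stimulus; B-score of peak minus minimum fluorescence over baseline after thallium stimulus; more negative B-score means stronger Kir2.1 block with less thallium influx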
KCNQ1 act: potentiators or activators of human KCNQ1 potassium channel; CHO-K1 KCNQ1, thallium flux FluxOR fluorescence; hits give high values; B-score at 10 µM; 310,000 tested, 0.35% active;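 active = fluorescence ratio B-score, a plate-corrected score, at least three library SD, with initial intensity B-score within 5 SD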
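Medium – assay buffer, equal DMSO in all wells · Material – CHO-K1 cell line with stable KCNQ1 potassium channel expression · Signal – kinetic FluxOR thallium fluorescence, 10-s 1-Hz baseline, 110-s post-stimulus read · Compound – single concentration per compound, DMSO matched to controls · Schedule – 37 °C overnight plating, 90-min dark dye load, 20-min compound pretreatment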
KCNK3 block: human KCNK3 channel inhibition, primary screen; CHO-KCNK3 thallium flux, FluxOR fluorescence; hits give low values; O14649; B-score at 10 µM; 340,000 tested, 0.84% active;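 active = B-score under library mean minus 4 SD, starting fluorescence ratio at most library mean plus 5 SD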;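 note: more negative B-score means stronger inhibition of thallium flux through KCNK3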
Target sequence (O14649 whole entry, looked up): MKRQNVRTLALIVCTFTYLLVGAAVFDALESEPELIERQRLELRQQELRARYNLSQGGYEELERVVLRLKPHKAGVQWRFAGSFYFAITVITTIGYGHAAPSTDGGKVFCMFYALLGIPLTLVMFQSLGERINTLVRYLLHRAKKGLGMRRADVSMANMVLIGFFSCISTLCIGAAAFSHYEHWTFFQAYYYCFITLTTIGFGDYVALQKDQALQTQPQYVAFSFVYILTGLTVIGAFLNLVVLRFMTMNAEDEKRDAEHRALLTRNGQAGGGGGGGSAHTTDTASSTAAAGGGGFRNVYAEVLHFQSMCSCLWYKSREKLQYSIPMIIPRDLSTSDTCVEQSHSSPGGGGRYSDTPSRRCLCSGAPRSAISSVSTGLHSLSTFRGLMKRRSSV
KCNK9 inh conf: confirmation of human KCNK9 potassium channel inhibitors; HEK293 KCNK9 cells, FluxOR thallium flux fluorescence; shares compounds with KCNK9 block; inhibition, % at 10 µM; 4,900 tested, 43% active;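 active = thallium signal inhibited by more than 5 SD of the compound-free buffer control wells, on both duplicate plates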;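 note: 0% = assay buffer control wells without compound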
Kir2-1 spec: selectivity of KCNK9 modulators against mouse Kir2.1; inhibition, % at 10 µM; shares compounds with KCNK9 block; Kir2.1 cells, FluxOR thallium flux fluorescence; 4,900 tested, 4% active;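 active = thallium signal drop more than 5 SD beyond the mean of the no-compound control wells, seen in both duplicate plates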;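 note: signal is fluorescence rise after thallium addition divided by baseline fluorescence; plate controls were assay buffer only for no effect and full block by chlorpromazine control for full effect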
HEK293 Tl ctr: non-induced cell nonspecific activity of KCNK9 modulators; shares compounds with KCNK9 block; non-induced KCNK9-HEK293, FluxOR thallium flux; inhibition, % at 10 µM; 4,900 tested, 40% active; AID 492997;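 active = thallium signal drop beyond 5 SD of the untreated control mean, on both duplicate plates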;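 note: plate controls were buffer only IC0 wells for no effect and SID17386958 at its maximal inhibitory level for full effect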
Active calls of the source: *; i = inactive; . = no result shown. An excerpt weighted towards active compounds, which were near 3.7% of everything screened.

SMILES | hERG rescue | KCNK9 block | KCNQ1 inh | Kir21 inh | KCNQ1 act | KCNK3 block | KCNK9 inh conf | Kir2-1 spec | HEK293 Tl ctr
c1ccc(COc2ccccc2CNC2CCCC2)cc1 | -14 | i | i | -2.9 | i | i | . | . | .
Cc1nc(NC(=O)c2ccccc2)sc1-c1csc(NCCc2ccccc2)n1 | -7 | -8.7* | i | 1.4 | i | i | 32%* | i | i
Nc1nonc1-n1nnc(C(=O)N/N=C/c2ccc(OCc3ccccc3)cc2)c1CN1CCCCC1 | -4 | i | i | -0.42 | i | i | . | . | .
Oc1c(Cl)cc(Cl)cc1/C=N/c1nc(-c2ccc(Cl)cc2)cs1 | 3 | i | i | 1.7 | i | i | . | . | .
O=C(O)C1=C[C@H](c2ccc(C(F)(F)F)cc2)C[C@H](OCCCCO)O1 | -3 | i | i | -0.03 | i | i | . | . | .
Cc1cc(/C=C(\C#N)c2nc3ccccc3[nH]2)c(C)n1C | -6 | i | i | 0.6 | i | i | . | . | .
COn1c(SCc2ccc(Cl)cc2)nc2ccccc2c1=O | -21 | -18* | i | 0.15 | i | i | 66%* | i | 34%*
CC(C)(C)c1ccc(OCC(=O)NNC(=S)NC(=O)c2ccco2)c(Br)c1 | -13 | i | i | 1.4 | 56* | i | i | i | i
CCc1nnc(NC(=O)c2ccc(Cl)c(S(=O)(=O)N3CCc4ccccc43)c2)s1 | -14 | -13* | i | -2.1 | i | i | 68%* | i | 42%*
Cc1ccc(-n2nc3c(c2NC(=O)CC(C)C)CS(=O)(=O)C3)c(C)c1 | -3 | i | i | -1.9 | i | i | . | . | .
CCN(CC)C(=O)c1oc2ccc(S(=O)(=O)N3CC(C)CC(C)C3)cc2c1C (configuration not stated) | -14 | i | i | -0.6 | i | i | i | i | i
Cc1ccc(C)n1N1C(=O)/C(=C\c2ccc(Cl)cc2)SC1=S | -13 | i | i | 1.3 | i | i | i | i | i
O=C(CSCc1ccc(Cl)cc1)Nc1ccc(S(=O)(=O)N2CCCCCC2)cc1 | -9 | i | i | 0.03 | i | i | i | i | i
O=C(O)CC1(CC(=O)NCc2ccc(C(F)(F)F)cc2)CCCCC1 | -9 | i | i | -0.45 | i | i | . | . | .
Cc1ccc(CSc2nnc(C(F)(F)F)n2Cc2ccc(F)cc2)cc1 | -8 | -9.6* | i | -1.2 | i | i | 29%* | i | 39%*
CC(=O)Nc1ccc(NC(=O)C(C)OC(=O)CCc2c[nH]c3ccccc23)cc1 (configuration not stated) | -16 | i | i | -1.4 | i | i | . | . | .
O=C(CSc1ncn[nH]1)N1N=C2/C(=C/c3ccccc3)CCCC2C1c1ccccc1 (configuration not stated) | -9 | -12* | i | -0.56 | i | i | 52%* | i | 33%*
O=C(NCCC1=CCCCC1)NC12CC3CC(CC(C3)C1)C2 | -22 | i | 6* | -1.1 | i | i | i | i | i
CCNc1nc(CSc2ccccc2)nc2sc(C)c(C)c12 | -4 | i | i | 0.01 | i | i | . | . | .
CCCCCCCCCCCC(=O)NC(Cc1ccc(OC)c([N+](=O)[O-])c1)C(=O)O (configuration not stated) | -13 | i | i | 1.7 | i | i | i | i | i
COc1cccc(NC(=O)[C@H](CC(C)C)NC(=O)N2CCn3c2nc2ccccc23)c1 | -6 | -9.9* | i | 0.32 | i | i | i | i | i
Cc1c(Cl)cccc1NS(=O)(=O)c1ccc(-c2ccc(=O)[nH]n2)o1 | -7 | i | i | 1.1 | i | i | . | . | .
CN(C)C(=O)c1ccc(-c2nnc(OCc3nc4ccccc4n3C)c3ccccc23)cc1 | . | . | . | . | . | i | . | . | .
O=C(CCc1nnc(-c2ccsc2)o1)N1CCc2c(Cl)cccc2C1 | -8 | i | i | 0.75 | i | i | . | . | .
CC(=O)N(C)c1ccc(N=NC2C(=O)N(C(N)=S)N=C2C)cc1 (configuration not stated) | -1 | i | i | 0.7 | i | i | . | . | .
SMILES | hERG rescue | KCNK9 block | KCNQ1 inh | Kir21 inh | KCNQ1 act | KCNK3 block | KCNK9 inh conf | Kir2-1 spec | HEK293 Tl ctr
CCC(NC(=O)c1cccc(Cn2cc([N+](=O)[O-])cn2)c1)c1ccc(C(C)C)cc1 (configuration not stated) | -9 | -14* | i | -2.1 | i | i | 62%* | i | 42%*
Cc1ccc2[nH]c3c(c2c1)CCN(C)C3 | -14 | i | i | 0.65 | i | i | . | . | .
O=C(NC(=S)Nc1ccccc1N1CCCCC1)c1ccc(-c2cccc([N+](=O)[O-])c2)o1 | -9 | i | i | 0.59 | i | i | . | . | .
CCOC(=O)c1nc(Nc2cc(Cl)ccc2OC)c2ccccc2n1 | -3 | -13* | i | -1.2 | i | i | 46%* | i | i
CCCCNC(=O)c1onc(CSc2cc(C)cc(C)c2)c1C(=O)NCCCC | -7 | i | i | 0.41 | i | i | i | i | i
COc1cc(OC)nc(Oc2ccccc2C(=O)Oc2ccc(Cl)cc2)n1 | 1 | -9* | i | 0 | i | i | 44%* | i | 39%*
c1ccc(Cc2noc(CN3CCN(Cc4ccc5c(c4)OCO5)CC3)n2)cc1 | -11 | i | i | -1.1 | i | i | i | i | i
O=C(Nc1ccccc1)OC1CC2CC1C1CCCC21 (configuration not stated) | -3 | i | i | -2 | i | i | i | i | i
COc1ccc(CN2CC[C@H]3C=CC[C@@H](C(=O)NCCc4ccccc4)[C@H]3C2=O)cc1OC | 1 | i | i | -0.33 | i | i | . | . | .
O=C(Nc1nnc(-c2ccc3c(c2)CCCC3)o1)c1ccc(Cl)cc1Cl | 19* | i | i | 3 | 52* | i | i | i | i
COc1cc(OC)c(C2=NOC(C(=O)N3CCc4ccccc4C3)C2)cc1Cl (configuration not stated) | -13 | i | i | 0.44 | i | i | . | . | .
COc1ccc(NC2=C(C(C)=O)C(c3ccc(N(C)C)cc3)C(C(C)=O)C(C)(O)C2)cc1 (configuration not stated) | -7 | i | i | 0.05 | i | i | . | . | .
CCC(C)NC(=O)CCc1c(C)nc2c(c(C)nn2-c2ccccc2)c1C (configuration not stated) | -11 | i | i | 0.61 | i | i | . | . | .
